Test results taken from publication PMC11974842 (bioRxiv, 2025).

B1: ScCia1, strep-tagged bait (natural protein)
chain: MASINLIKSLKLYKEKIWSFDFSQGILATGSTDRKIKLVSVKYDDFTLIDVLDETAHKKAIRSVAWRPHTSLLAAGSFDSTVSIWAKEESADRTFEMDLLAIIEGHENEVKGVAWSNDGYYLATCSRDKSVWIWETDESGEEYECISVLQEHSQDVKHVIWHPSEALLASSSYDDTVRIWKDYDDDWECVAVLNGHEGTVWSSDFDKTEGVFRLCSGSDDSTVRVWKYMGDDEDDQQEWVCEAILPDVHKRQVYNVAWGFNGLIASVGADGVLAVYEEVDGEWKVFAKRALCHGVYEINVVKWLELNGKTILATGGDDGIVNFWSLEKAA

How the values were obtained:
[1] = target: FITC-4mer probe (last 4 residues of ScLeu1) (Saccharomyces cerevisiae) (UniProt P07264); assay: fluorescence polarisation
[2] = target: ScCia2 (Saccharomyces cerevisiae); assay: MST
ScNar1 = target: T1, ScNar1 (Saccharomyces cerevisiae, UniProt P23503 1-491); assay: pull-down
T1 sequence: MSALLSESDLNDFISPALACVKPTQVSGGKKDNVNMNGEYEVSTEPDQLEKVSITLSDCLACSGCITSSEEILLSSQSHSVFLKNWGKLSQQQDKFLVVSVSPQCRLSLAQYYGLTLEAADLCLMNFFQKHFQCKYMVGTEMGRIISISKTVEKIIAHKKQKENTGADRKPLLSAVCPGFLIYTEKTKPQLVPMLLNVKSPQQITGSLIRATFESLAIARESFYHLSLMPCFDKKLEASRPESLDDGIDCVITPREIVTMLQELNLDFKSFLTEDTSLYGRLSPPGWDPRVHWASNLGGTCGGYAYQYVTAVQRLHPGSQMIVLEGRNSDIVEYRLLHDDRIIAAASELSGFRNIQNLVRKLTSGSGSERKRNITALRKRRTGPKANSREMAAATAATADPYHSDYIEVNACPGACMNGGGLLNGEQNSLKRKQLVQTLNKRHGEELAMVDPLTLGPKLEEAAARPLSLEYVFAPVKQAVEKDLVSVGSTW

full-length Nar1 = assay: Affinity copurification of CTC with ScCia1 variants and full-length Nar1; type: binding, Saccharomyces cerevisiae; settings: ScCia1 variants incorporated into the CTC
SPCNar1 = assay: Affinity copurification of ScCia1 variants with SPCNar1; type: binding, Saccharomyces cerevisiae; settings: ScCia1 variants with Met18 and strep-tagged Cia2 bait, western blot
[3] = tested on: ScCTC (Cia1, Cia2, Met18); assay: Affinity copurification with ScCTC; type: binding, Saccharomyces cerevisiae; settings: streptactin eluate, strep-tagged Cia2 bait, SDS-PAGE / western blot
Procedure, shortened: (§1)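 Nar1 is the prey. Strep-tagged bait is either single CTC subunits (Cia1 alone) or combinations (Cia1-Cia2, or full Cia1-Cia2-Met18 complex). Eluates are analysed by SDS-PAGE and western blot for copurifying Nar1. Uncropped gels, including input samples and controls, accompany the analysis.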

ScCia1-Cia2 = assay: Affinity copurification with ScCia1-Cia2; type: binding, Saccharomyces cerevisiae; settings: streptactin eluate, SDS-PAGE / western blot
Procedure, shortened: as §1

ScCia1 = assay: Affinity copurification with ScCia1; type: binding, Saccharomyces cerevisiae; settings: streptactin eluate, SDS-PAGE / western blot
Procedure, shortened: as §1

ScCTC-Leu1 complex = assay: Competition of Nar1 with Leu1 for the CTC; type: binding, Saccharomyces cerevisiae; settings: Nar1 0.25-1.0 molar equivalents relative to Leu1; streptactin eluate, SDS-PAGE
[4] = target: B1; assay: pull-down

HsCia1-Cia2a complex (from UniProt O76071 1-339; Q9H5X1 1-160)
Kd [1]: 48 µM

ScCia1 Y254A (from UniProt Q05583 1-330) (natural protein)
fold increase in KD against wild-type Cia1 [2]: > 10 fold

CtCia1-Cia2 complex
Kd [1]: 25 µM

ScCia1-Cia2 complex (from UniProt Q05583 1-330)
Kd [1]: 86 µM

B1
binding result (ScNar1): binds

B2: R127E (protein, UniProt Q05583 1-330, looked up, variant R127E)
Cytosolic iron-sulfur protein …: MASINLIKSLKLYKEKIWSFDFSQGILATGSTDRKIKLVSVKYDDFTLIDVLDETAHKKAIRSVAWRPHTSLLAAGSFDSTVSIWAKEESADRTFEMDLLAIIEGHENEVKGVAWSNDGYYLATCSEDKSVWIWETDESGEEYECISVLQEHSQDVKHVIWHPSEALLASSSYDDTVRIWKDYDDDWECVAVLNGHEGTVWSSDFDKTEGVFRLCSGSDDSTVRVWKYMGDDEDDQQEWVCEAILPDVHKRQVYNVAWGFNGLIASVGADGVLAVYEEVDGEWKVFAKRALCHGVYEINVVKWLELNGKTILATGGDDGIVNFWSLEKAA
interaction with full-length Nar1 (full-length Nar1): none of the Cia1 variants tested, including the charge swapped R127E variant, completely blocked interaction

B3: R127ACia1: ScCia1 variant (protein)
chain: MASINLIKSLKLYKEKIWSFDFSQGILATGSTDRKIKLVSVKYDDFTLIDVLDETAHKKAIRSVAWRPHTSLLAAGSFDSTVSIWAKEESADRTFEMDLLAIIEGHENEVKGVAWSNDGYYLATCSADKSVWIWETDESGEEYECISVLQEHSQDVKHVIWHPSEALLASSSYDDTVRIWKDYDDDWECVAVLNGHEGTVWSSDFDKTEGVFRLCSGSDDSTVRVWKYMGDDEDDQQEWVCEAILPDVHKRQVYNVAWGFNGLIASVGADGVLAVYEEVDGEWKVFAKRALCHGVYEINVVKWLELNGKTILATGGDDGIVNFWSLEKAA
modifications: left off: His6, N-terminal, state not stated
interaction with SPCNar1 (SPCNar1): diminished the amount

B4: Nar1: full-length S. cerevisiae Nar1 with N-terminal His6-SUMO tag (protein)
chain: MSALLSESDLNDFISPALACVKPTQVSGGKKDNVNMNGEYEVSTEPDQLEKVSITLSDCLACSGCITSSEEILLSSQSHSVFLKNWGKLSQQQDKFLVVSVSPQCRLSLAQYYGLTLEAADLCLMNFFQKHFQCKYMVGTEMGRIISISKTVEKIIAHKKQKENTGADRKPLLSAVCPGFLIYTEKTKPQLVPMLLNVKSPQQITGSLIRATFESLAIARESFYHLSLMPCFDKKLEASRPESLDDGIDCVITPREIVTMLQELNLDFKSFLTEDTSLYGRLSPPGWDPRVHWASNLGGTCGGYAYQYVTAVQRLHPGSQMIVLEGRNSDIVEYRLLHDDRIIAAASELSGFRNIQNLVRKLTSGSGSERKRNITALRKRRTGPKANSREMAAATAATADPYHSDYIEVNACPGACMNGGGLLNGEQNSLKRKQLVQTLNKRHGEELAMVDPLTLGPKLEEAAARPLSLEYVFAPVKQAVEKDLVSVGSTW
copurification with the CTC [3]: Nar1 eluting with Cia1, Cia1-Cia2, and the full CTC
copurification with Cia1-Cia2 (ScCia1-Cia2): Nar1 eluting with Cia1, Cia1-Cia2, and the full CTC
copurification with Cia1 (ScCia1): Nar1 eluting with Cia1, Cia1-Cia2, and the full CTC
competition with Leu1 for binding to the CTC (ScCTC-Leu1 complex): the interaction of Nar1 and Leu1 with the CTC is mutually exclusive

B5: Nar1 TCR-peptide variant: ScNar1 with C-terminal Trp substituted with Ala (protein)
chain: MSALLSESDLNDFISPALACVKPTQVSGGKKDNVNMNGEYEVSTEPDQLEKVSITLSDCLACSGCITSSEEILLSSQSHSVFLKNWGKLSQQQDKFLVVSVSPQCRLSLAQYYGLTLEAADLCLMNFFQKHFQCKYMVGTEMGRIISISKTVEKIIAHKKQKENTGADRKPLLSAVCPGFLIYTEKTKPQLVPMLLNVKSPQQITGSLIRATFESLAIARESFYHLSLMPCFDKKLEASRPESLDDGIDCVITPREIVTMLQELNLDFKSFLTEDTSLYGRLSPPGWDPRVHWASNLGGTCGGYAYQYVTAVQRLHPGSQMIVLEGRNSDIVEYRLLHDDRIIAAASELSGFRNIQNLVRKLTSGSGSERKRNITALRKRRTGPKANSREMAAATAATADPYHSDYIEVNACPGACMNGGGLLNGEQNSLKRKQLVQTLNKRHGEELAMVDPLTLGPKLEEAAARPLSLEYVFAPVKQAVEKDLVSVGSTA
copurification with the CTC [3]: less Nar1 TCR-peptide variant was found in the eluate

KDLVSVGSTW (domain or fragment) [SPCNar1 (SUMO peptide carrier with Nar1 residues 482-491)]
binding result [4]: binds

B6: Leu1: S. cerevisiae Leu1 with N-terminal His6-TEV tag (protein)
chain: MVYTPSKGPRTLYDKVFDAHVVHQDENGSFLLYIDRHLVHEVTSPQAFEGLENAGRKVRRVDCTLATVDHNIPTESRKNFKSLDTFIKQTDSRLQVKTLENNVKQFGVPYFGMSDARQGIVHTIGPEEGFTLPGTTVVCGDSHTSTHGAFGSLAFGIGTSEVEHVLATQTIIQAKSKNMRITVNGKLSPGITSKDLILYIIGLIGTAGGTGCVIEFAGEAIEALSMEARMSMCNMAIEAGARAGMIKPDETTFQYTKGRPLAPKGAEWEKAVAYWKTLKTDEGAKFDHEINIEAVDVIPTITWGTSPQDALPITGSVPDPKNVTDPIKKSGMERALAYMGLEPNTPLKSIKVDKVFIGSCTNGRIEDLRSAAAVVRGQKLASNIKLAMVVPGSGLVKKQAEAEGLDKIFQEAGFEWREAGCSICLGMNPDILDAYERCASTSNRNFEGRQGALSRTHLMSPAMAAAAGIAGHFVDIREFEYKDQDQSSPKVEVTSEDEKELESAAYDHAEPVQPEDAPQDIANDELKDIPVKSDDTPAKPSSSGMKPFLTLEGISAPLDKANVDTDAIIPKQFLKTIKRTGLKKGLFYEWRFRKDDQGKDQETDFVLNVEPWREAEILVVTGDNFGCGSSREHAPWALKDFGIKSIIAPSYGDIFYNNSFKNGLLPIRLDQQIIIDKLIPIANKGGKLCVDLPNQKILDSDGNVLVDHFEIEPFRKHCLVNGLDDIGITLQKEEYISRYEALRREKYSFLEGGSKLLKFDNVPKRKAVTTTFDKVHQDW
copurification with the CTC [3]: requires its C-terminal Trp to interact with the CTC in vitro
